The results in this text go back to ChEMBL document CHEMBL1126036, “Quinolone antibacterial agents. Synthesis and structure-activity relationships of a series of amino acid prodrugs of racemic and chiral 7-(3-amino-1-pyrrolidinyl)quinolones. Highly soluble quinolone prodrugs with in vivo pseudomonas activity” (J Med Chem, 1992).

By MIC is commonly meant the smallest concentration in the dilution series that meets the test's criterion for growth inhibition.

Data set [1] can be described thus: Solubility (in 0.1 N HCl). In kind it is physicochemical. Conditions: read-out: S. In a few lines:
(§1)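 Solubility was measured either from HPLC peak areas at equilibrium or by a conventional weight-per-volume method. All solutions were held for 24 h before measurement.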

Data set [2] is described as follows: Solubility (at pH 4). In kind it is physicochemical. Conditions: buffer, read-out: S. In a few lines:
as §1

A short description of data set [3]: Solubility (at pH 7.4). Format: physicochemical. Conditions: buffer. In a few lines:
as §1

The subject of data set [4] is Escherichia coli. The data set can be described thus: In vitro antibacterial activity against gram negative Escherichia coli Vogel. Format: functional.
Another data set deals with Enterococcus faecalis. Kind of data set: In vitro antibacterial activity against gram positive Enterococcus faecalis MGH-2. Format: functional.
Another data set has as its system Enterobacter cloacae. Kind of data set: In vitro antibacterial activity against gram negative Enterobacter cloacae MA 2646. In kind it is functional.
Data set [5] has as its system Klebsiella pneumoniae. Kind of data set: In vitro antibacterial activity against gram negative Klebsiella pneumoniae MGH-2. In kind it is functional.
Data set [6] relates to Escherichia coli. Kind of data set: In vivo potency against acute systemic infection in mouse caused by Escherichia coli Vogel on oral administration by gavage. Conditions: read-out: PD50. In kind it is functional. In a few lines:
(§2)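 Acute systemic mouse infection. A single oral dose was given by gavage at the time of challenge. Potency is reported as the median protective dose (PD50, mg/kg), determined by earlier published methods.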

For data set [7], the system named is Mus musculus. Kind of data set: In vivo potency against acute systemic infection in mouse caused by Streptococcus pneumoniae SV-1 on oral administration by gavage. In kind it is functional. The settings on record: read-out: PD50. In a few lines: as §2
Data set [8] concerns Streptococcus pneumoniae. The data set can be described thus: In vivo potency against acute systemic infection in mouse caused by Streptococcus pneumoniae SV-1 on subcutaneous injection. In kind it is functional. The settings on record: sc, read-out: PD50. In a few lines: (§3)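 Acute systemic mouse infection. A single subcutaneous dose was injected at the time of challenge. Potency is reported as the median protective dose (PD50, mg/kg), determined by earlier published methods.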

Data set [9] concerns Escherichia coli. Kind of data set: In vivo potency against acute systemic infection in mouse caused by Escherichia coli vogel on subcutaneous injection. Format: functional. The settings on record: sc, read-out: PD50. In a few lines:
as §3

In data set [10] the test system is Pseudomonas aeruginosa. Kind of data set: In vitro antibacterial activity against gram negative Pseudomonas aeruginosa UI-18. In kind it is functional.
The test system of a further data set is Providencia rettgeri. Kind of data set: In vitro antibacterial activity against gram negative Providencia rettgeri M-1771. In kind it is functional.
In data set [11] the test system is Staphylococcus aureus. Kind of data set: In vitro antibacterial activity against gram positive Staphylococcus aureus H-228. In kind it is functional.
The test system of a further data set is Streptococcus pyogenes. Kind of data set: In vitro antibacterial activity against gram positive Streptococcus pyogenes C-203. In kind it is functional.
Data set [12] has as its system Staphylococcus aureus. The data set can be described thus: In vitro antibacterial activity against gram positive Staphylococcus aureus UC76. Format: functional.
The test system of data set [13] is Streptococcus pneumoniae. Kind of data set: In vitro antibacterial activity against gram positive Streptococcus pneumoniae SV-1. In kind it is functional.
The nature of data set [14]: Aqueous solubility. Format: physicochemical. Conditions: read-out: S. In a few lines:
as §1

In data set [15] the test system is Klebsiella pneumoniae. Kind of data set: In vitro antibacterial activity against gram negative Klebsiella pneumoniae. MGH-2. Format: functional.
Data set [16] has as its system Mus musculus. The data set can be described thus: In vivo potency against acute systemic infection in mouse caused by Streptococcus pneumoniae SV-1 on subcutaneous injection. Format: functional. Conditions: sc, read-out: PD50. In a few lines: as §3
Data set [17] concerns Pseudomonas aeruginosa. Kind of data set: In vitro antibacterial activity against gram negative Pseudomonas aeruginosa. UI-18. In kind it is functional.
In data set [18] the target is DNA gyrase (Escherichia coli) (UniProt P0AES6+P0AES4). Kind of data set: In vitro concentration inhibiting DNA gyrase induced cleavage in Escherichia coli H560. In kind it is functional. In a few lines:
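DNA gyrase test run as described in earlier work. The value is the drug concentration (µg/mL) needed to cause DNA cleavage.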

Data set [19] deals with Streptococcus pneumoniae. The data set can be described thus: In vivo potency against acute systemic infection in mouse caused by Streptococcus pneumoniae SV-1 on oral administration by gavage. Format: functional. Conditions: read-out: PD50. In a few lines:
as §2

For data set [20], the system named is Mus musculus. Kind of data set: In vivo potency against acute systemic infection in mouse caused by Pseudomonas aeruginosa UI-18 on oral administration by gavage. In kind it is functional. The settings on record: read-out: PD50. In a few lines: as §2
For data set [21], the system named is Mus musculus. The data set can be described thus: In vivo potency against acute systemic infection in mouse caused by Pseudomonas aeruginosa. UI-18. on subcutaneous injection. Conditions: sc, read-out: PD50. In kind it is functional. In a few lines:
as §3

In data set [22] the test system is Mus musculus. Kind of data set: In vivo potency against acute systemic infection in mouse caused by Streptococcus pyogenes C-203 on oral administration by gavage. Format: functional. Conditions: read-out: PD50. In a few lines: as §2
Data set [23] concerns Mus musculus. The data set can be described thus: In vivo potency against acute systemic infection in mouse caused by Streptococcus pyogenes C-203 on subcutaneous injection. The settings on record: sc, read-out: PD50. Format: functional. In a few lines: as §3

Molecules are shown by their SMILES. Converted amounts (≈) assume the structure as drawn. Where only a bound is given, the exact number is not on record here.

On to `Cl.N[C@@H](Cc1ccccc1)C(=O)NC1CCN(c2nc3c(cc2F)c(=O)c(C(=O)O)cn3C2CC2)C1.O` (some centres not stated), for which the solubility was 80 mg/mL in data set [1], over 100 mg/mL in [2], 0.06 mg/mL in data set [3] (read-out: S) and over 200 mg/mL in [14] (water (aqueous)). Also, the MIC against Escherichia coli [4] turned out to be 0.8 µg/mL; in the data set with Enterococcus faecalis it was 0.8 µg/mL; against Enterobacter cloacae, 0.4 µg/mL; against Klebsiella pneumoniae [5] it was 3.1 µg/mL; against Pseudomonas aeruginosa [10] it was 6.3 µg/mL; against Providencia rettgeri, 6.3 µg/mL. Further, the MIC in the data set on Staphylococcus aureus [11] turned out to be 3.1 µg/mL; with Streptococcus pyogenes it was 1.6 µg/mL; with Staphylococcus aureus [12] it was 0.4 µg/mL; with Streptococcus pneumoniae [13] it was 0.8 µg/mL. The ED50 was 2 mg/kg in the data set with Escherichia coli [6], 65 mg/kg in the data set on Mus musculus [7], 37 mg/kg in the data set with Streptococcus pneumoniae [8] and 0.4 mg/kg in the data set on Escherichia coli [9].
As to `Cl.NCCCC[C@H](N)C(=O)NC1CCN(c2nc3c(cc2F)c(=O)c(C(=O)O)cn3C2CC2)C1.O` (some centres not stated), the solubility was over 200 mg/mL in [1], over 600 mg/mL in data set [2], 0.07 mg/mL in data set [3] and over 300 mg/mL in data set [14] (water (aqueous)). The MIC against Escherichia coli [4] was 12.5 µg/mL; against Enterococcus faecalis it was over 25 µg/mL; in the data set on Enterobacter cloacae, 12.5 µg/mL; against Klebsiella pneumoniae [15], 25 µg/mL; against Pseudomonas aeruginosa [17], over 25 µg/mL; against Providencia rettgeri, 25 µg/mL. The MIC in the data set on Staphylococcus aureus [11] was 25 µg/mL; against Streptococcus pyogenes, over 25 µg/mL; in the data set on Staphylococcus aureus [12] it was 6.3 µg/mL; with Streptococcus pneumoniae [13], over 25 µg/mL. The ED50 in the data set on Mus musculus [7] amounted to 71 mg/kg; in the data set with Mus musculus [16], 70 mg/kg.
With `C[C@@H](N)C(=O)NC1CCN(c2nc3c(cc2F)c(=O)c(C(=O)O)cn3C2CC2)C1.Cl.O` (some centres not stated), the solubility is 189 mg/mL in data set [1], 262 mg/mL in [2], 0.06 mg/mL in [14] (pH 7.4 phosphate buffer) and over 250 mg/mL in data set [14] (water (aqueous)). For the same compound, the MIC amounted to 0.8 µg/mL in the data set with Escherichia coli [4]; 0.2 µg/mL with Enterococcus faecalis; 0.8 µg/mL in the data set on Enterobacter cloacae; 0.8 µg/mL in the data set on Klebsiella pneumoniae [15]; 1.6 µg/mL with Pseudomonas aeruginosa [10]; 1.6 µg/mL against Providencia rettgeri. The MIC against Staphylococcus aureus [11] was determined as 0.4 µg/mL; with Streptococcus pyogenes, 0.013 µg/mL; in the data set on Staphylococcus aureus [12], 0.05 µg/mL; against Streptococcus pneumoniae [13], 0.25 µg/mL. In [18], this compound registered a Cleavage of 2.5 µg/mL. Besides, the ED50 with Escherichia coli [6] was 22.5 mg/kg; in the data set with Streptococcus pneumoniae [19] it was over 100 mg/kg; in the data set with Streptococcus pneumoniae [8] it was 3 mg/kg; in the data set on Escherichia coli [9], 5.1 mg/kg.
Take `N[C@@H]1CCN(c2nc3c(cc2F)c(=O)c(C(=O)O)cn3C2CC2)C1`: the MIC came out at 0.013 µg/mL (≈ 0.0391 µM) against Escherichia coli [4]; 0.2 µg/mL (≈ 0.602 µM) against Enterococcus faecalis; 0.025 µg/mL (≈ 0.0752 µM) against Enterobacter cloacae; 0.025 µg/mL (≈ 0.0752 µM) in the data set on Klebsiella pneumoniae [15]; 0.4 µg/mL (≈ 1.2 µM) against Pseudomonas aeruginosa [10]; 0.05 µg/mL (≈ 0.15 µM) against Providencia rettgeri. Moreover, the MIC worked out at 0.2 µg/mL (≈ 0.602 µM) against Staphylococcus aureus [11], 0.2 µg/mL (≈ 0.602 µM) against Streptococcus pyogenes, 0.05 µg/mL (≈ 0.15 µM) against Staphylococcus aureus [12] and 0.1 µg/mL (≈ 0.301 µM) in the data set with Streptococcus pneumoniae [13]. Besides, the Cleavage in data set [18] was 0.5 µg/mL. For the same compound, the ED50 in the data set on Escherichia coli [6] was 0.5 mg/kg; in the data set with Streptococcus pneumoniae [19], 45 mg/kg; in the data set on Streptococcus pneumoniae [8], 34 mg/kg; in the data set on Escherichia coli [9] it was 0.4 mg/kg.
Regarding `N[C@H]1CCN(c2nc3c(cc2F)c(=O)c(C(=O)O)cn3C2CC2)C1`, the MIC turned out to be 0.006 µg/mL (≈ 0.0181 µM) with Escherichia coli [4]; 0.1 µg/mL (≈ 0.301 µM) in the data set on Enterococcus faecalis; 0.013 µg/mL (≈ 0.0391 µM) against Enterobacter cloacae; 0.013 µg/mL (≈ 0.0391 µM) in the data set on Klebsiella pneumoniae [15]; 0.1 µg/mL (≈ 0.301 µM) in the data set with Pseudomonas aeruginosa [10]; 0.025 µg/mL (≈ 0.0752 µM) against Providencia rettgeri. Also, the MIC in the data set on Staphylococcus aureus [11] was found to be 0.05 µg/mL (≈ 0.15 µM); against Streptococcus pyogenes it was 0.05 µg/mL (≈ 0.15 µM); in the data set with Staphylococcus aureus [12], 0.013 µg/mL (≈ 0.0391 µM); in the data set with Streptococcus pneumoniae [13] it was 0.05 µg/mL (≈ 0.15 µM). The Cleavage in [18] was 0.25 µg/mL. In addition, the ED50 in the data set with Escherichia coli [6] came to 0.8 mg/kg; in the data set on Streptococcus pneumoniae [19], 19 mg/kg; with Streptococcus pneumoniae [8], 14 mg/kg; in the data set on Escherichia coli [9], 0.4 mg/kg; in the data set on Mus musculus [20], 4 mg/kg; in the data set on Mus musculus [21], 2 mg/kg. Besides, the ED50 in the data set on Mus musculus [22] turned out to be 19 mg/kg; in the data set with Mus musculus [23] it was 9 mg/kg.
